Test results taken from ChEMBL document CHEMBL4819075, “Discovery of a potent, selective, and covalent ZAP-70 kinase inhibitor” (Eur J Med Chem, 2021).
Activity calls are given as the source filed them. No cut-off for these calls is given here.

Experiments:
[1] = molecular target: Tyrosine-protein kinase SYK (Homo sapiens, UniProt P43405); test: Inhibition of N-terminal GST-fused human recombinant full length SYK (1 to 635 residues) expressed in baculovirus-infected Sf21 cells using FAM-22 peptide as substrate preincubated with enzyme for 10 mins followed by substrate addition for 30 mins in presence of ATP by caliper mobility shift assay
[2] = molecular target: T1, Tyrosine-protein kinase ZAP-70 (Homo sapiens) (UniProt P43403); test: Covalent binding affinity at C346 residue of N-terminal GST-fused human recombinant full length ZAP70 (1 to 619 residues) expressed in baculovirus-infected Sf21 cells at 55 nM preincubated for 5 mins followed by DTT challenge for 10 mins and measured after 18 hrs following trypsin digestion by mass spectrometry; conditions: time 1095.0 min
T1 sequence (whole entry): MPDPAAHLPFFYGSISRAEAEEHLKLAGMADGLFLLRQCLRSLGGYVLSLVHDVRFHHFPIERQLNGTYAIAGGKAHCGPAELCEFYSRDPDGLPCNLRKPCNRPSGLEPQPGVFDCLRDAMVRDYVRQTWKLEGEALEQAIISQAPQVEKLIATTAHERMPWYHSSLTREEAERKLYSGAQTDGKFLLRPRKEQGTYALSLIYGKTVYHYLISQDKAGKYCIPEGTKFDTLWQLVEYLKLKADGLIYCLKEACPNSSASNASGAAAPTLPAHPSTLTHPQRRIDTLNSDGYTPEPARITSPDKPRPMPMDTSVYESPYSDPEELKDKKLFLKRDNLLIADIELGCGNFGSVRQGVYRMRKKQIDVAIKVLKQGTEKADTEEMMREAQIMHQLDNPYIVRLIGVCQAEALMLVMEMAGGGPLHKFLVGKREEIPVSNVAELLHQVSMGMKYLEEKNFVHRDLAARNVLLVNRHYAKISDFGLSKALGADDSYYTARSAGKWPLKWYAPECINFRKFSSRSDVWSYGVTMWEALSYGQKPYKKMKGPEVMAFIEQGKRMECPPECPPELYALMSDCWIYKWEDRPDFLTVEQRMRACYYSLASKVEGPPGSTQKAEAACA
Procedure, shortened: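 Recombinant ZAP-70 at 75 nM final in assay buffer (0.01% Triton X-100, 50 mM HEPES, 5 mM MgCl₂, 1 mM MnCl₂). Compound added to 55 nM final and incubated 5 min at 28 °C. DTT then added to 2 mM final for 10 min at room temperature. Trypsin digestion at 37 °C for 18 h, stopped with TFA, C18 desalting. Modified sites mapped by nano-LC–MS/MS.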

CD4+ve Th [3] = test: Inhibition of anti-CD3/CD28 antibodies stimulated-IL-4 production in BALB/c mouse CD4+ T cells at 100 to 400 nM measured after 48 hrs by ELISA; assay type: functional, cell-based; conditions: dose 100-400 nM
Procedure, shortened: (§1)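 Supernatants of BALB/c splenic CD4+ T cells, purified by immunomagnetic negative selection (>98% purity). Cells stimulated with anti-CD3 (5 µg/ml) plus anti-CD28 (2 µg/ml) in RPMI 1640 with 10% FBS and penicillin/streptomycin at 37 °C, 5% CO₂. Compound is given from DMSO stock diluted in medium at increasing concentrations for 48 h. Mouse IFN-γ or IL-4 measured by ELISA kit.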

[4] = molecular target: Tyrosine-protein kinase JAK2 (Homo sapiens, UniProt O60674); test: Inhibition of JAK2 (unknown origin)
Sequence of Tyrosine-protein kinase JAK2 (O60674 whole entry): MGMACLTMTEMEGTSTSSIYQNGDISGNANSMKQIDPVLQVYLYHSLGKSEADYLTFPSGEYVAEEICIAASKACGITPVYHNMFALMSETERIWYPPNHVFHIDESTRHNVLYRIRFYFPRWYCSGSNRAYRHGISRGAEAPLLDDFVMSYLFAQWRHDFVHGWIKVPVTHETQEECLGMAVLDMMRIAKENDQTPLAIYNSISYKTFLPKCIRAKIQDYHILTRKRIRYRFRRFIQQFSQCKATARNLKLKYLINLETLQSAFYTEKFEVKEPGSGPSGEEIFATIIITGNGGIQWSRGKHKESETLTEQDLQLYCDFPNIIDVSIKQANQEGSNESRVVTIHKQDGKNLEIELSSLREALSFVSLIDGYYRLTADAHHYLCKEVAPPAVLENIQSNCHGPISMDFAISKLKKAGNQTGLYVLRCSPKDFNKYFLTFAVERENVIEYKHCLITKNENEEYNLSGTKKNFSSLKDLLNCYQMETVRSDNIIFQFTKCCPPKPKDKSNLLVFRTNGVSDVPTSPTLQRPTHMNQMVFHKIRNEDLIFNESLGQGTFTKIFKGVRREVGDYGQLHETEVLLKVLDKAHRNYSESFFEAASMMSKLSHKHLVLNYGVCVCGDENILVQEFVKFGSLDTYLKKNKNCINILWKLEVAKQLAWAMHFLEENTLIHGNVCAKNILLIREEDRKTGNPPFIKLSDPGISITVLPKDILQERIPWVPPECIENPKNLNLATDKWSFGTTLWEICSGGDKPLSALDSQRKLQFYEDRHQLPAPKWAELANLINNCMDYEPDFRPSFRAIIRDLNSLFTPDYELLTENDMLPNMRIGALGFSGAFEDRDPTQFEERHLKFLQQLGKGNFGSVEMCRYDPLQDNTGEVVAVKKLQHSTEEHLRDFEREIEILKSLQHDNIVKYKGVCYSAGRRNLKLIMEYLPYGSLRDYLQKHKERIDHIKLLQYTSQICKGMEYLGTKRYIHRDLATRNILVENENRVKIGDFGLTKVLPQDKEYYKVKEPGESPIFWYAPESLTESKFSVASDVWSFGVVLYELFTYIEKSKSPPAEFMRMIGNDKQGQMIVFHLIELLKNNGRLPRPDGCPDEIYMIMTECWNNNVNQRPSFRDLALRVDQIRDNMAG

CD4+ve Th [5] = test: Inhibition of anti-CD3/CD28 antibodies-stimulated BALB/c mouse CD4+ T cell division measured after 72 hrs by CFSE-labeled flow cytometry; assay type: functional, tissue-based; conditions: dose 100-400 nM
Procedure, shortened: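 Purified BALB/c CD4+ T cells labeled with CFSE at 37 °C for 5 min and washed in RPMI 1640/20% FBS. Cells cultured with anti-CD3 ([…]) plus anti-CD28 ([…]) in RPMI 1640/10% FBS with compound for 72 h. Division read as CFSE dilution by flow cytometry.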

CD4+ve Th [6] = test: Inhibition of anti-CD3/CD28 antibodies stimulated-IFN-gamma production in BALB/c mouse CD4+ T cells at 100 to 400 nM measured after 48 hrs by ELISA; assay type: functional, cell-based; conditions: dose 100-400 nM; procedure, shortened: as §1
[7] = molecular target: Tyrosine-protein kinase BTK (Homo sapiens, UniProt Q06187); test: Inhibition of BTK (unknown origin)
Sequence of Tyrosine-protein kinase BTK (Q06187 whole entry): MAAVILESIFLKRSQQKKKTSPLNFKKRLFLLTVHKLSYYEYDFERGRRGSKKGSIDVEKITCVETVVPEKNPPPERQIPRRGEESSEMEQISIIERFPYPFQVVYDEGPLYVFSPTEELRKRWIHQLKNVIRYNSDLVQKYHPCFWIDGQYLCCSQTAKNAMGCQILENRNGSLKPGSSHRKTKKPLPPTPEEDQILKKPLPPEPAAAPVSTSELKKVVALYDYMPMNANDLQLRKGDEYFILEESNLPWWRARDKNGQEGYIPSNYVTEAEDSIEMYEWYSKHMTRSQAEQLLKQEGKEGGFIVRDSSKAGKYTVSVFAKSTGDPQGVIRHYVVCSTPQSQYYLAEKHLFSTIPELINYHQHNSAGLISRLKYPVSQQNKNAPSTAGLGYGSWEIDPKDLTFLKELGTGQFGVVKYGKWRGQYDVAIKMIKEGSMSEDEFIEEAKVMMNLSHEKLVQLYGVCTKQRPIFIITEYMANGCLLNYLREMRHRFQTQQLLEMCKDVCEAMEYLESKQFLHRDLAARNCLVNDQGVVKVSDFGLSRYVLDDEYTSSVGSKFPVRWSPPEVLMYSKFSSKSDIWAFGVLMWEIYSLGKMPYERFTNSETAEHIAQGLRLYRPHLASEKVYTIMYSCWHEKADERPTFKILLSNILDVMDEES

[8] = Inhibition of anti-CD3/CD28 antibodies-stimulated BALB/c mouse CD4+ T cell activation assessed as frequency of CD4+/CD69+ T cells at 400 nM measured after 24 hrs by flow cytometric analysis (reference value: 2.51%); assay type: functional, CD4+ve Th; parameters: scale not given: the % may be the effect or the level left
Procedure, shortened: (§2)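 Purified BALB/c splenic CD4+ T cells (negative selection) stimulated with anti-CD3 plus anti-CD28 in RPMI 1640/10% FBS with compound for 24 or 48 h. Cells Fc-blocked with anti-CD16/CD32, then stained with FITC-CD3, PE-CD25, APC-CD4 and BV421-CD69. Analyzed by flow cytometry. Data as mean ± SD; one-way ANOVA with Dunnett's test.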

[9] = molecular target: Tyrosine-protein kinase JAK1 (Homo sapiens, UniProt P23458); test: Inhibition of JAK1 (unknown origin)
CD4+ve Th [10] = test: Inhibition of anti-CD3/CD28 antibodies-stimulated BALB/c mouse CD4+ T cell proliferation measured after 48 hrs by [3H]thymidine incorporation based beta scintillation counting analysis; assay type: functional, tissue-based; conditions: dose 100-400 nM
Procedure, shortened: (§3)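 Purified BALB/c splenic CD4+ T cells stimulated with anti-CD3 plus anti-CD28 in RPMI 1640/10% FBS with compound (DMSO stock diluted in medium). After 48 h, cultures pulsed with [³H]thymidine 0.5 µCi/well. Incorporated radioactivity counted by beta scintillation.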

[11] = molecular target: Tyrosine-protein kinase Lck (Homo sapiens, UniProt P06239); test: Inhibition of LCK (unknown origin)
Sequence of Tyrosine-protein kinase Lck (P06239 whole entry): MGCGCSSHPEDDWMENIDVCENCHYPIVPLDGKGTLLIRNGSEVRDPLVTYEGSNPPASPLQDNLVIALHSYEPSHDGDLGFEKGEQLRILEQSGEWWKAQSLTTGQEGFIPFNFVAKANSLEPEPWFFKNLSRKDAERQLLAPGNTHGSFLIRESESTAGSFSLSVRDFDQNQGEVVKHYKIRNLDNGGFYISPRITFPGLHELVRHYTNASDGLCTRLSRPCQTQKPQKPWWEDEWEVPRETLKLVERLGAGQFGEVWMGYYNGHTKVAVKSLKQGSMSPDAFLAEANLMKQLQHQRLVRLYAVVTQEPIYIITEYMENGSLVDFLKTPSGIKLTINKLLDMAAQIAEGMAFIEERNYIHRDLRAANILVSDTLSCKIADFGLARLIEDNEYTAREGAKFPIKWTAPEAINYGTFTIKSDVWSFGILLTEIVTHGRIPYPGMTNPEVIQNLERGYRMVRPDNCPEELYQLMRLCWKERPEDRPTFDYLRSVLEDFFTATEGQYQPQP

[12] = molecular target: Tyrosine-protein kinase ABL1 (Homo sapiens, UniProt P00519); test: Inhibition of ABL (unknown origin)
Sequence of Tyrosine-protein kinase ABL1 (P00519 whole entry): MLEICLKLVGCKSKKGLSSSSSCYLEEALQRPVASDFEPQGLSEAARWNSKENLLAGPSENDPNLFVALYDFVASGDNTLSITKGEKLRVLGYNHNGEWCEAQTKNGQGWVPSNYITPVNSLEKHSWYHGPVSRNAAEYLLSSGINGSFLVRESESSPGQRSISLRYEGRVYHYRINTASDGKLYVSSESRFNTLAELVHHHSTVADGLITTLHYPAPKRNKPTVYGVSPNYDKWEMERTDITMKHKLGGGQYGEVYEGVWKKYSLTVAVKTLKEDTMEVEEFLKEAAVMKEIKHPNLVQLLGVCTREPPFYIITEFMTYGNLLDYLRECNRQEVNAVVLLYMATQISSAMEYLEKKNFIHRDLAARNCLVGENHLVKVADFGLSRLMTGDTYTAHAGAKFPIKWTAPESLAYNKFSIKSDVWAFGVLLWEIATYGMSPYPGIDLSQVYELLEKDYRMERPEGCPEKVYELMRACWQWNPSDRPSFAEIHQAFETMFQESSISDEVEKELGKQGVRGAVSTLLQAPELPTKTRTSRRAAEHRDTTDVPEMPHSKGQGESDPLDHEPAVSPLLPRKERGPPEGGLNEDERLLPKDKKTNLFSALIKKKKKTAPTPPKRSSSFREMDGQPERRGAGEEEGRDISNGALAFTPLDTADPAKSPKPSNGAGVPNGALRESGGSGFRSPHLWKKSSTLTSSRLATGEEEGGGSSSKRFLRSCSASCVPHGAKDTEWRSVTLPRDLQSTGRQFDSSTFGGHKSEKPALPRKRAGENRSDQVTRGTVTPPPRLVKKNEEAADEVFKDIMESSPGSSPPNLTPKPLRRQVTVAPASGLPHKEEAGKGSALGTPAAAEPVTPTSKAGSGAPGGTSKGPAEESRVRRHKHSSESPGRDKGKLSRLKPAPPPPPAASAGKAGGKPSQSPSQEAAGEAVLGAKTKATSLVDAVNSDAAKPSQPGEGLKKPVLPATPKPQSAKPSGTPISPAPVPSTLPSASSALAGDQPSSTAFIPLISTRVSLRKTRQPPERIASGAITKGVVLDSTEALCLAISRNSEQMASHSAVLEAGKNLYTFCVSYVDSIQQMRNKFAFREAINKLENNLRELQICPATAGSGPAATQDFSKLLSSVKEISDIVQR

[13] = Inhibition of anti-CD3/CD28 antibodies-stimulated BALB/c mouse CD4+ T cell activation assessed as frequency of CD4+/CD69+ T cells at 400 nM measured after 48 hrs by flow cytometric analysis (reference value: 14.9%); assay type: functional, CD4+ve Th; parameters: scale not given: the % may be the effect or the level left; procedure, shortened: as §2
[14] = molecular target: Tyrosine-protein kinase HCK (Homo sapiens, UniProt P08631); test: Inhibition of HCK (unknown origin)
Sequence of Tyrosine-protein kinase HCK (P08631 whole entry): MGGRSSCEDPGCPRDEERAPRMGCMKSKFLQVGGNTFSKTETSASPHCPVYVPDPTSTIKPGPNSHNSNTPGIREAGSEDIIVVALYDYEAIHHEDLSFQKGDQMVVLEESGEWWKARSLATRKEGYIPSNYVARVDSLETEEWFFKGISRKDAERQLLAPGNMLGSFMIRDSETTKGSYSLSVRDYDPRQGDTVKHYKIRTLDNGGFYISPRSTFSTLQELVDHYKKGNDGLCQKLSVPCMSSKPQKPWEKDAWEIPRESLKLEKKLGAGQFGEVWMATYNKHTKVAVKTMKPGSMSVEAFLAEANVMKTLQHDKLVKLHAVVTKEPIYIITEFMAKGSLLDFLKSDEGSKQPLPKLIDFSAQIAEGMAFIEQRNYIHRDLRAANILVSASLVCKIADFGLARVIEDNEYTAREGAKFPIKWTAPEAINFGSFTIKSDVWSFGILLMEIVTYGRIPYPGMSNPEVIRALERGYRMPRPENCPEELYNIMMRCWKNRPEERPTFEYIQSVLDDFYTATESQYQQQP

[15] = Inhibition of anti-CD3/CD28 antibodies-stimulated BALB/c mouse CD4+ T cell activation assessed as frequency of CD4+/CD69+ T cells at 200 nM measured after 24 hrs by flow cytometric analysis (reference value: 2.51%); assay type: functional, CD4+ve Th; parameters: scale not given: the % may be the effect or the level left; procedure, shortened: as §2
[16] = Inhibition of anti-CD3/CD28 antibodies-stimulated BALB/c mouse CD4+ T cell activation assessed as frequency of CD4+/CD69+ T cells at 200 nM measured after 48 hrs by flow cytometric analysis (reference value: 14.9%); assay type: functional, CD4+ve Th; parameters: scale not given: the % may be the effect or the level left; procedure, shortened: as §2
[17] = molecular target: Proto-oncogene tyrosine-protein kinase Src (Homo sapiens, UniProt P12931); test: Inhibition of SRC (unknown origin)
Sequence of Proto-oncogene tyrosine-protein kinase Src (P12931 2-536 limits assumed): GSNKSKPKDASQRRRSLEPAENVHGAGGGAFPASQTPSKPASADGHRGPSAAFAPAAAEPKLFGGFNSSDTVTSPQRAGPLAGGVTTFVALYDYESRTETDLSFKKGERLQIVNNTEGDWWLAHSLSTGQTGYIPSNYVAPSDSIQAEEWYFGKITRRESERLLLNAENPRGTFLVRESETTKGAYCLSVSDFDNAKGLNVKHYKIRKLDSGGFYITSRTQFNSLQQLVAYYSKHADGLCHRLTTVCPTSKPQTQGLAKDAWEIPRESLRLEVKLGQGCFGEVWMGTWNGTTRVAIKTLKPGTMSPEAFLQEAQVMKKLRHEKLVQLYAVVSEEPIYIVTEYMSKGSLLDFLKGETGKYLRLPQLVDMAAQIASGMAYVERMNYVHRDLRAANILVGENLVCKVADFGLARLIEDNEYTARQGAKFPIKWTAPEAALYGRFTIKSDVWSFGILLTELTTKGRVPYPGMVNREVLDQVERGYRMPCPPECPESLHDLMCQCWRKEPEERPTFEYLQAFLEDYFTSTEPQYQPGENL

[18] = molecular target: T2, Tyrosine-protein kinase ITK/TSK (Homo sapiens, UniProt Q08881); test: Inhibition of ITK (unknown origin)
T2 sequence (Q08881 whole entry): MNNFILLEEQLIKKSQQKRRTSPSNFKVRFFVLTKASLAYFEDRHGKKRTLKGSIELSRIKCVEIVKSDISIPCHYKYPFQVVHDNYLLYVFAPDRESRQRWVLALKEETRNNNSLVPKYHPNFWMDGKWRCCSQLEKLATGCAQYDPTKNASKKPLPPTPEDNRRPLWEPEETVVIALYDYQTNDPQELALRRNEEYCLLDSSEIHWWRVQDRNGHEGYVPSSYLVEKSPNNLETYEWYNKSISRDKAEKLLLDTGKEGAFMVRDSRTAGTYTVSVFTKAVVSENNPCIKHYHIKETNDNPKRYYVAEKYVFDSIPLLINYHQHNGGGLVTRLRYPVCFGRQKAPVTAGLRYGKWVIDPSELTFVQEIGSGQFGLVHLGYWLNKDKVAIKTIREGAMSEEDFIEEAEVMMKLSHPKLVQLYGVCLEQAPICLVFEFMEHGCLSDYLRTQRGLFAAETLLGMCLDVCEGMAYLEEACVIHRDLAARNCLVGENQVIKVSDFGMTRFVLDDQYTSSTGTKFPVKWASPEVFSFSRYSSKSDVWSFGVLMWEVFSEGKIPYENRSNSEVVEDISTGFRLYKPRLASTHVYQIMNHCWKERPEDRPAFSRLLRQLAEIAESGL

CD4+ve Th [19] = test: Inhibition of anti-CD3/CD28 antibodies-stimulated BALB/c mouse CD4+ T cell activation assessed as reduction in CD25 expression measured after 24 to 48 hrs by flow cytometric analysis; assay type: functional, tissue-based; conditions: time 24-48 hrs; procedure, shortened: as §2
[20] = Inhibition of anti-CD3/CD28 antibodies-stimulated BALB/c mouse CD4+ T cell proliferation at 400 nM measured after 48 hrs by [3H]thymidine incorporation based beta scintillation counting analysis; assay type: functional; conditions: CD4+ve Th; procedure, shortened: as §3
[21] = molecular target: Non-receptor tyrosine-protein kinase TYK2 (Homo sapiens, UniProt P29597); test: Inhibition of TYK2 (unknown origin)
[22] = molecular target: T3, Tyrosine-protein kinase ZAP-70 (Homo sapiens, UniProt P43403); test: Inhibition of N-terminal GST-fused human recombinant full length ZAP70 (1 to 619 residues) expressed in baculovirus-infected Sf21 cells using FAM-22 peptide as substrate preincubated with enzyme for 10 mins followed by substrate addition for 30 mins in presence of ATP by caliper mobility shift assay
T3 sequence (P43403 whole entry): T1 sequence (whole entry)

[23] = Inhibition of anti-CD3/CD28 antibodies-stimulated BALB/c mouse CD4+ T cell activation assessed as frequency of CD4+/CD69+ T cells at 100 nM measured after 48 hrs by flow cytometric analysis (reference value: 14.9%); assay type: functional, CD4+ve Th; parameters: scale not given: the % may be the effect or the level left; procedure, shortened: as §2
[24] = Inhibition of anti-CD3/CD28 antibodies-stimulated BALB/c mouse CD4+ T cell activation assessed as frequency of CD4+/CD69+ T cells at 100 nM measured after 24 hrs by flow cytometric analysis (reference value: 2.51%); assay type: functional, CD4+ve Th; parameters: scale not given: the % may be the effect or the level left; procedure, shortened: as §2

IC50 [1]: > 1 µM
Activity [2]: Active
IC50 [4]: > 1 µM
IC50 [7]: > 1 µM
IC50 [9]: > 1 µM
IC50 [11]: > 1 µM
IC50 [12]: > 1 µM
IC50 [14]: > 1 µM
IC50 [17]: > 1 µM
IC50 [18]: > 1 µM
IC50 [21]: > 1 µM
IC50 [22]: 0.055 µM
Compound: COc1cc(Nc2nc(NCc3cccc(NC(=O)CCl)c3)n3ccnc3c2C(N)=O)cc(OC)c1
inhibition (CD4+ve Th [3]): Active
inhibition (CD4+ve Th [5]): Dose-Dependent Effect
inhibition (CD4+ve Th [6]): Active
Activity [8]: 0.925%
inhibition (CD4+ve Th [10]): Dose-Dependent Effect
Activity [13]: 3.64%
Activity [15]: 0.932%
Activity [16]: 4.47%
inhibition (CD4+ve Th [19]): Active
inhibition at 0.4 µM [20]: 100%
Activity [23]: 9.83%
Activity [24]: 1.55%
